Reference: ChEMBL document CHEMBL1132599, “Bisquaternary ligands of the common allosteric site of M2 acetylcholine receptors: search for the minimum essential distances between the pharmacophoric elements” (J Med Chem, 1999)
pEC50: −log10 of the molar value.

Columns and labels:
[1] = molecular target: T1, Muscarinic acetylcholine receptor M2 (Sus scrofa, UniProt P06199); assay: Allosteric potency against the dissociation of radioligand [3H]N-methylscopolamine from the porcine cardiac Muscarinic acetylcholine receptor M2
T1 sequence (P06199 whole entry): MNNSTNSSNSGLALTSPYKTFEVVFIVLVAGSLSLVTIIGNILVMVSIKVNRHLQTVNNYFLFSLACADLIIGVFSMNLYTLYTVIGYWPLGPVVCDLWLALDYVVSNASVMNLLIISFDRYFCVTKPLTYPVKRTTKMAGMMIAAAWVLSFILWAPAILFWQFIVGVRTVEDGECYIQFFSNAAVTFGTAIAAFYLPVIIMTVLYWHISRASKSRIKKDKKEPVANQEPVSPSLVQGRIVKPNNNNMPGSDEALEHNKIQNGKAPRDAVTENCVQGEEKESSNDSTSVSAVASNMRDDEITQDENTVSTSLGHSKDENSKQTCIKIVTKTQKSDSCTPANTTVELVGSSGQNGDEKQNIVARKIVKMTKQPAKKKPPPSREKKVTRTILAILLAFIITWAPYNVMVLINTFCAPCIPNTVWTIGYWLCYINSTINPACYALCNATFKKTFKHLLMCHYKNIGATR
In short: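 Porcine ventricular membranes: homogenized in 0.32 M sucrose, spun at 300g then 80000g, resuspended in 50 mM Tris-HCl pH 7.4. Labeled with 0.2 nM [3H]NMS for 30 min in 2.6 mM MgHPO4/45 mM Tris-HCl, pH 7.3, 37 °C. Dissociation started with 1 µM atropine plus modulator, sampled up to 2 h (some two-point, 0 and 4 min), then filtered and counted. EC50 is the concentration halving monoexponential k-1 (4–6 concentrations).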

[2] = Half life (t1/2) value of the compound.; format: ADME
In short: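 Chemical hydrolysis followed by UV spectroscopy for 24 h at 20 °C in TRIS-HCl–Mg buffer (3.6 mM MgHPO4, 50 mM TRIS, pH 7.3); half-life of the compound reported in hours.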

SMILES | pEC50 [1] | half-life [2] [h]
C[N+](C)(CCCC[N+](C)(C)CCCN1C(=O)c2ccccc2C1=O)CCCN1C(=O)c2ccccc2C1=O.[Br-].[Br-] | 5.57 | 14
O=C1c2ccccc2C(=O)N1CCCC[n+]1ccc(CCCc2cc[n+](CCCCN3C(=O)c4ccccc4C3=O)cc2)cc1 | 6.20 | –
C[N+](C)(CCCCC[N+](C)(C)CCCN1C(=O)c2ccccc2C1=O)CCCN1C(=O)c2ccccc2C1=O.[Br-].[Br-] | 5.86 | 17.4
C[N+](C)(CCCCCCC[N+](C)(C)CCCN1C(=O)c2ccccc2C1=O)CCCN1C(=O)c2ccccc2C1=O.[Br-].[Br-] | 6.43 | 16.4
C[N+](C)(CCCCCCCC[N+](C)(C)CCCN1C(=O)c2ccccc2C1=O)CCCN1C(=O)c2ccccc2C1=O.[Br-].[Br-] | 6.24 | 35.2
O=C1c2ccccc2C(=O)N1C[n+]1ccc(CCCc2cc[n+](CN3C(=O)c4ccccc4C3=O)cc2)cc1 | 4.29 | –
O=C1c2ccccc2C(=O)N1CO/N=C/c1cc[n+](CCC[n+]2ccc(/C=N/OCN3C(=O)c4ccccc4C3=O)cc2)cc1 | 6.29 | –
O=C1c2ccccc2C(=O)N1CCCO/N=C/c1cc[n+](CCC[n+]2ccc(/C=N/OCCCN3C(=O)c4ccccc4C3=O)cc2)cc1 | 6.28 | –
O=C1c2ccccc2C(=O)N1CCCO/N=C/c1cc[n+](CCCCCC[n+]2ccc(/C=N/OCCCN3C(=O)c4ccccc4C3=O)cc2)cc1 | 6.35 | –
O=C1c2ccccc2C(=O)N1CCCO/N=C/c1cc[n+](CCCC[n+]2ccc(/C=N/OCCCN3C(=O)c4ccccc4C3=O)cc2)cc1 | 6.46 | –
C[N+](C)(CCCN1C(=O)c2ccccc2C1=O)CCCN1C(=O)c2ccccc2C1=O | 5.05 | –
O=C1c2ccccc2C(=O)N1CO/N=C/c1cc[n+](CCCC[n+]2ccc(/C=N/OCN3C(=O)c4ccccc4C3=O)cc2)cc1 | 5.72 | –
O=C1c2ccccc2C(=O)N1CO/N=C/c1cc[n+](CCCCCC[n+]2ccc(/C=N/OCN3C(=O)c4ccccc4C3=O)cc2)cc1 | 5.85 | –
O=C1c2ccccc2C(=O)N1CCC[n+]1ccc(CCc2cc[n+](CCCN3C(=O)c4ccccc4C3=O)cc2)cc1 | 5.63 | –
C[N+](C)(CCCCCC[N+](C)(C)CCCN1C(=O)c2ccccc2C1=O)CCCN1C(=O)c2ccccc2C1=O.[Br-].[Br-] | 5.84 | 18
C[N+](C)(CCCCCCCCCC[N+](C)(C)CCCN1C(=O)c2ccccc2C1=O)CCCN1C(=O)c2ccccc2C1=O.[Br-].[Br-] | 6.28 | 19.3
O=C1c2ccccc2C(=O)N1CC[n+]1ccc(CCCc2cc[n+](CCN3C(=O)c4ccccc4C3=O)cc2)cc1 | 5.46 | –
O=C1c2ccccc2C(=O)N1CCCC[n+]1ccc(CCc2cc[n+](CCCCN3C(=O)c4ccccc4C3=O)cc2)cc1 | 6.33 | –
C[N+](C)(CCCN1C(=O)c2ccccc2C1=O)CCC[N+](C)(C)CCCN1C(=O)c2ccccc2C1=O.[Br-].[Br-] | 5.42 | 14.5
O=C1c2ccccc2C(=O)N1CCCO/N=C/c1cc[n+](CCCCC[n+]2ccc(/C=N/OCCCN3C(=O)c4ccccc4C3=O)cc2)cc1 | 6.29 | –
O=C1c2ccccc2C(=O)N1CCC[n+]1ccc(CCCc2cc[n+](CCCN3C(=O)c4ccccc4C3=O)cc2)cc1 | 5.31 | –
O=C1c2ccccc2C(=O)N1CCCC[n+]1ccc(-c2cc[n+](CCCCN3C(=O)c4ccccc4C3=O)cc2)cc1 | 5.33 | –
